{"source": "paper PMC10038104", "about": "(ACS infectious diseases, 2022)", "key": {"[1]": {"tested_on": "Enterobacter cloacae ATCC 13047", "format": "cell-based"}, "[2]": {"tested_on": "E. nimipressuralis DSM 18955", "format": "cell-based"}, "E. asburiae DSM 17506": {"tested_on": "E. asburiae DSM 17506", "format": "cell-based"}, "E. mori DSM 26271": {"tested_on": "E. mori DSM 26271", "format": "cell-based"}, "E. coli MG1655": {"tested_on": "E. coli MG1655", "assay": "spot-on-lawn assay in M63 agar", "format": "cell-based", "details": "purified peptide dissolved in water", "summary_of_the_method": "(§1)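 Purified peptide in water, concentration set by A280. Each strain was grown overnight in LB, then subcultured in LB to mid-exponential phase (OD600 ~0.4-0.6). It was seeded at ~10^7 CFU/mL into molten M63 soft agar, overlaid on M63 agar and dried. Peptide was spotted at various concentrations and dried. After overnight incubation, zones of inhibition were scored; the last visible spot was taken as MIC.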"}, "B. subtilis 168": {"tested_on": "B. subtilis 168", "assay": "spot-on-lawn assay in M63 agar", "format": "cell-based", "details": "purified peptide dissolved in water", "summary_of_the_method": "as §1"}, "[3]": {"tested_on": "Salmonella enterica serovar Newport", "assay": "spot-on-lawn assay in M63 agar", "format": "cell-based", "details": "purified peptide dissolved in water", "summary_of_the_method": "as §1"}, "[4]": {"tested_on": "Klebsiella aerogenes ATCC 13048", "assay": "spot-on-lawn assay in M63 agar", "format": "cell-based", "details": "purified peptide dissolved in water", "summary_of_the_method": "as §1"}, "[5]": {"tested_on": "Enterobacter hormaechei ATCC 700323", "assay": "spot-on-lawn assay in M63 agar", "format": "cell-based", "details": "purified peptide dissolved in water", "summary_of_the_method": "as §1"}, "[6]": {"tested_on": "Enterobacter kobei BAA-260", "assay": "spot-on-lawn assay in M63 agar", "format": "cell-based", "details": "purified peptide dissolved in water", "summary_of_the_method": "as §1"}, "[7]": {"tested_on": "clinical isolates of Enterobacter", "assay": "spot-on-lawn assay, the other 6 clinical isolates", "format": "cell-based", "details": "the other 6 of 12 clinical isolates (Table S4B)", "summary_of_the_method": "as §1"}, "E. coli XL-1 Blue": {"tested_on": "E. coli XL-1 Blue", "assay": "intracellular expression from plasmid with cloD gene removed", "format": "cell-based", "details": "LB agar with IPTG; plasmid without cloD so that the peptide cannot be exported"}, "trypsin": {"target": "trypsin (Sus scrofa, UniProt P00761)", "sequence (P00761 9-231)": "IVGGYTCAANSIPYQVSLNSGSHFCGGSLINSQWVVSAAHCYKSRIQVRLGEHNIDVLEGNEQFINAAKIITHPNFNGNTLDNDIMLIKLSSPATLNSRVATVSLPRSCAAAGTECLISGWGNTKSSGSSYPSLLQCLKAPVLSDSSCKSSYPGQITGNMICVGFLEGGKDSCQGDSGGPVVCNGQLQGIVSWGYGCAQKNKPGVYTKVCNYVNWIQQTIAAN", "assay": "trypsin digestion", "format": "in vitro ADME", "details": "50 mM ammonium bicarbonate, 1:100 trypsin:peptide weight ratio, 30 minutes to 1 hour, LC-MS"}, "α-chymotrypsin": {"target": "α-chymotrypsin (Bos taurus, UniProt P00766)", "assay": "α-chymotrypsin digestion", "format": "in vitro ADME", "details": "100 mM Tris, 10 mM CaCl2, pH 8.0, 0.04 mg/mL α-chymotrypsin, 1 hour, 25 °C, LC-MS"}, "elastase": {"tested_on": "elastase", "assay": "elastase digestion", "format": "in vitro ADME", "details": "50 mM Tris pH 9.0, 0.04 mg/mL elastase, 1 hour, 25 °C, LC-MS"}, "thermolysin": {"target": "thermolysin (Bacillus thermoproteolyticus, UniProt P00800)", "sequence (P00800 233-548)": "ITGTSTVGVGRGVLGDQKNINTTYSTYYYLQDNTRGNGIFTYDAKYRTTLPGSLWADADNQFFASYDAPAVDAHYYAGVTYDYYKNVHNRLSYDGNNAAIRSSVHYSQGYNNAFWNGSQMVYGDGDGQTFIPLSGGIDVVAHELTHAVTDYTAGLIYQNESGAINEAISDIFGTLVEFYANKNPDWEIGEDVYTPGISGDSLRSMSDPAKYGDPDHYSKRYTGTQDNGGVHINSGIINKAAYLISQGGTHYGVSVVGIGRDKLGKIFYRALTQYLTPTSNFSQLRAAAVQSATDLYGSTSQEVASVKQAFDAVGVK", "assay": "thermolysin digestion", "format": "in vitro ADME", "details": "50 mM Tris, 0.5 mM CaCl2, pH 8.0, 0.04 mg/mL thermolysin, 1 hour, 30 °C, LC-MS"}, "E. amnigenus": {"tested_on": "E. amnigenus", "details": "16 h"}, "[8]": {"details": "37 °C, pure water, 72 hours, 18 μM, relative peak area by LC-MS"}, "[9]": {"tested_on": "carboxypeptidase B and carboxypeptidase Y", "assay": "carboxypeptidase treatment", "details": "20 °C, 16 hours, 50 mM sodium acetate pH 6.0, LC-MS"}}, "note": "Positions of bridges follow the written chain, without caps; N, C: chain ends. Residues, ends and D or L forms follow the SMILES beside them.", "data": [{"smiles": "CC[C@H](C)[C@@H]1NC(=O)[C@H](CCCNC(=N)N)NC(=O)[C@H](CC(=O)O)NC(=O)[C@H](C(C)C)NC(=O)[C@H](CO)NC(=O)[C@H](Cc2c[nH]cn2)NC(=O)CNC(=O)CC[C@@H](C(=O)N[C@@H](Cc2ccc(O)cc2)C(=O)N[C@@H](Cc2ccccc2)C(=O)NCC(=O)N2CCC[C@H]2C(=O)N2CCC[C@H]2C(=O)NCC(=O)N[C@@H](CC(C)C)C(=O)N2CCC[C@H]2C(=O)NCC(=O)N2CCC[C@H]2C(=O)N[C@H](C(=O)N[C@@H](CC(C)C)C(=O)N[C@@H](Cc2ccccc2)C(=O)N[C@@H](Cc2ccc(O)cc2)C(=O)N[C@@H](CO)C(=O)O)C(C)C)NC(=O)[C@@H]2CCCN2C1=O", "note": "[cloacaenodin] (GHSVDRIPEYFGPPGLPGPVLFYS-OH; lactam N-9; C-terminus assumed)", "values": [{"measurement": "MIC in M63 media (agar)", "setting": "[1]", "value": 7.5, "unit": "µM"}, {"measurement": "MIC in M63 media (agar)", "setting": "[2]", "value": 1.9, "unit": "µM"}, {"measurement": "MIC in M63 media (agar)", "setting": "E. asburiae DSM 17506", "value": 3.8, "unit": "µM"}, {"measurement": "MIC in M63 media (agar)", "setting": "E. mori DSM 26271", "value": 1.9, "unit": "µM"}, {"measurement": "antimicrobial activity (zones of inhibition)", "setting": "E. coli MG1655", "value": "no observed activity"}, {"measurement": "antimicrobial activity (zones of inhibition)", "setting": "B. subtilis 168", "value": "no observed activity"}, {"measurement": "antimicrobial activity (zones of inhibition)", "setting": "[3]", "value": "no observed activity"}, {"measurement": "antimicrobial activity (zones of inhibition)", "setting": "[4]", "value": "no observed activity"}, {"measurement": "antimicrobial activity (zones of inhibition)", "setting": "[5]", "value": "no observed activity"}, {"measurement": "antimicrobial activity (zones of inhibition)", "setting": "[6]", "value": "no observed activity"}, {"measurement": "antimicrobial activity", "setting": "[7]", "value": "weak or no activity"}, {"measurement": "E. coli growth upon IPTG-induced intracellular expression without cloD", "setting": "E. coli XL-1 Blue", "value": "colonies did not appear"}, {"measurement": "susceptibility to proteolysis by trypsin", "setting": "trypsin", "value": "remained resistant to proteolysis"}, {"measurement": "susceptibility to proteolysis by chymotrypsin", "setting": "α-chymotrypsin", "value": "remained resistant to proteolysis"}, {"measurement": "susceptibility to proteolysis by elastase", "setting": "elastase", "value": "remained resistant to proteolysis"}, {"measurement": "susceptibility to proteolysis by thermolysin", "setting": "thermolysin", "value": "remained resistant to proteolysis"}, {"measurement": "MIC in M63 media (liquid)", "setting": "E. cloacae; 16 h", "value": 0.94, "unit": "µM"}, {"measurement": "cell morphology under the microscope", "setting": "E. cloacae; E. cloacae cells treated with sub-MIC values, broth microdilution cultures", "value": "exhibited a degree of filamentation"}, {"measurement": "MIC in M63 media (liquid)", "setting": "E. amnigenus", "value": 0.23, "unit": "µM"}, {"measurement": "fraction remaining threaded", "setting": "[8]", "value": "~ 83%"}, {"measurement": "susceptibility to C-terminal proteolysis by carboxypeptidase", "setting": "[9]", "value": "resistant to C-terminal proteolysis"}]}]}
